In ChEMBL document CHEMBL3813677, “Structure-Activity Relationship Studies and Molecular Modeling of Naphthalene-Based Sphingosine Kinase 2 Inhibitors” (ACS Med Chem Lett, 2016):

Legend:
[1] = molecular target: T1, Sphingosine kinase 2 (Homo sapiens) (UniProt Q9NRA0); test: Inhibition of human recombinant SphK2 remaining enzyme activity at 1 uM using sphingosine as substrate incubated for 20 mins by scintillation counting analysis in presence of [gamma-32P]ATP
T1 sequence (whole entry): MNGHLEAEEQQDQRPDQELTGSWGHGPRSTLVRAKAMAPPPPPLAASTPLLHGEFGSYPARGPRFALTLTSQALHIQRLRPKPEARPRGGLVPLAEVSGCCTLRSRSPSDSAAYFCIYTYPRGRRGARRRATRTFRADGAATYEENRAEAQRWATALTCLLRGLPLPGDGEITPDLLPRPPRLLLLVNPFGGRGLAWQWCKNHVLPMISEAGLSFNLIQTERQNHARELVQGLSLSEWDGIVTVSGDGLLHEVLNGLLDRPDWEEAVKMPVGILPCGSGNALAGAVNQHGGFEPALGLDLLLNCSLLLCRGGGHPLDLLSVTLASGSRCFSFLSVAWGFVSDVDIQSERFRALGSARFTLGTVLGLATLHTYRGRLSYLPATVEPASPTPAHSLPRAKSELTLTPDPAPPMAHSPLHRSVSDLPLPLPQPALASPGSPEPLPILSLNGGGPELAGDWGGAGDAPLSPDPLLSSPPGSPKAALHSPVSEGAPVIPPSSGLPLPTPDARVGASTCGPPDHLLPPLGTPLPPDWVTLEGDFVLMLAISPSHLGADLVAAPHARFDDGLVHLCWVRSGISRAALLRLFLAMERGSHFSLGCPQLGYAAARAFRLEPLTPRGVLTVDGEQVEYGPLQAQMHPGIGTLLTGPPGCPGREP

Sphingosine kinase 2 = molecular target: T2, Sphingosine kinase 2 (Homo sapiens, UniProt Q9NRA0); test: Inhibition of human recombinant SphK2 using sphingosine as substrate incubated for 20 mins by scintillation counting analysis in presence of [gamma-32P]ATP
T2 sequence (Q9NRA0 whole entry): T1 sequence (whole entry)

Sphingosine kinase 1 = Sphingosine kinase 1 (Homo sapiens, UniProt Q9NYA1); test: Inhibition of human recombinant SphK1 using sphingosine as substrate incubated for 20 mins by scintillation counting analysis in presence of [gamma-32P]ATP
Chain of Sphingosine kinase 1 (Q9NYA1 whole entry): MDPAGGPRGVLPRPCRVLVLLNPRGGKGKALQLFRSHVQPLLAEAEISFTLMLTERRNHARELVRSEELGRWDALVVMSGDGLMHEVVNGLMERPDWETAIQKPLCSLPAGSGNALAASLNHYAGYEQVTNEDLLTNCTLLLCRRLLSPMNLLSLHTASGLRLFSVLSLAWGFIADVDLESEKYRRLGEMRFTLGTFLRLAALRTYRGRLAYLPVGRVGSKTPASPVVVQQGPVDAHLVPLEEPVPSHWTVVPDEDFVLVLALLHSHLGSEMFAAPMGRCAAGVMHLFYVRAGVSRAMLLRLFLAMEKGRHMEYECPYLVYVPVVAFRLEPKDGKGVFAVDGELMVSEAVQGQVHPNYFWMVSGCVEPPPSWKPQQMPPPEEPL

Homo sapiens = organism: Homo sapiens; test: Selectivity ratio of Ki for human recombinant SphK1 to Ki for human recombinant SphK2
In short: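 Recombinant human SphK1 and SphK2. Inhibitory constants came from kinetic analysis of S1P production, with sphingosine concentration varied and ATP held at a fixed concentration, run with and without inhibitor. Selectivity was taken as the ratio of the two enzymes' constants.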

Compound	Activity [1] [%]	Ki (Sphingosine kinase 2) [nM]	Ki (Sphingosine kinase 1) [nM]	Ratio Ki (Homo sapiens)
CCCCCCCCc1ccc(-c2noc([C@@H]3CCCN3C(=N)N)n2)cc1	61	1400	–	–
CCCCCCCOc1ccc2cc(-c3noc([C@@H]4CCCN4C(=N)N)n3)ccc2c1	83	–	–	–
N=C(N)N1CCC[C@H]1c1nc(-c2ccc3cc(OCc4cccc(Cl)c4)ccc3c2)no1	46	–	–	–
CCCCOc1ccc2cc(-c3noc([C@@H]4CCCN4C(=N)N)n3)ccc2c1	69	–	–	–
COCCOc1ccc2cc(-c3noc([C@@H]4CCCN4C(=N)N)n3)ccc2c1	118	–	–	–
CCCCCOc1ccc2cc(-c3noc([C@@H]4CCCN4C(=N)N)n3)ccc2c1	51	980	7200	7.3
N=C(N)N1CCC[C@H]1c1nc(-c2ccc3cc(OCc4ccc(-c5ccccc5)cc4)ccc3c2)no1	51	–	–	–
N=C(N)N1CCC[C@H]1c1nc(-c2ccc3cc(OCC(=O)c4ccc(C(F)(F)F)cc4)ccc3c2)no1	65	–	–	–
N=C(N)N1CCC[C@H]1c1nc(-c2ccc3cc(OCC(=O)c4ccccc4)ccc3c2)no1	103	–	–	–
N=C(N)N1CCC[C@H]1c1nc(-c2ccc3cc(OCCc4ccccc4C(F)(F)F)ccc3c2)no1	47	–	–	–
N=C(N)N1CCC[C@H]1c1nc(-c2ccc3cc(OCC4CCCC4)ccc3c2)no1	57	–	–	–
N=C(N)N1CCC[C@H]1c1nc(-c2ccc3cc(OCc4ccc(Br)cc4)ccc3c2)no1	35	–	–	–
N=C(N)N1CCC[C@H]1c1nc(-c2ccc3cc(OCc4ccc(C(F)(F)F)cc4)ccc3c2)no1	42	1020	–	–
CCCCCCOc1ccc2cc(-c3noc([C@@H]4CCCN4C(=N)N)n3)ccc2c1	64	3800	> 10000	> 2.6
N#Cc1ccc(COc2ccc3cc(-c4noc([C@@H]5CCCN5C(=N)N)n4)ccc3c2)cc1	43	–	–	–
N=C(N)N1CCC[C@H]1c1nc(-c2ccc3cc(OCCc4ccc(C(F)(F)F)cc4)ccc3c2)no1	30	–	–	–
N=C(N)N1CCC[C@H]1c1nc(-c2ccc3cc(OCc4cccc(C(F)(F)F)c4)ccc3c2)no1	81	–	–	–
CC(C)COc1ccc2cc(-c3noc([C@@H]4CCCN4C(=N)N)n3)ccc2c1	74	–	–	–
N=C(N)N1CCC[C@H]1c1nc(-c2ccc3cc(O)ccc3c2)no1	106	–	–	–
COCCCOc1ccc2cc(-c3noc([C@@H]4CCCN4C(=N)N)n3)ccc2c1	109	–	–	–
N=C(N)N1CCC[C@H]1c1nc(-c2ccc3cc(OCc4ccc(Cl)cc4)ccc3c2)no1	56	–	–	–
Cc1ccc(COc2ccc3cc(-c4noc([C@@H]5CCCN5C(=N)N)n4)ccc3c2)cc1	94	–	–	–
N=C(N)N1CCC[C@H]1c1nc(-c2ccc3cc(OCC(=O)c4ccc(-c5ccccc5)cc4)ccc3c2)no1	77	–	–	–
CCCCCOc1ccc2cc(-c3noc([C@@H]4[C@@H](O)CCN4C(=N)N)n3)ccc2c1	46	900	730	0.8
N=C(N)N1CCC[C@H]1c1nc(-c2ccc3cc(OCCc4cccc(C(F)(F)F)c4)ccc3c2)no1	34	–	–	–
CC1(C)CCC(C)(C)c2cc(COc3ccc4cc(-c5noc([C@@H]6CCCN6C(=N)N)n5)ccc4c3)ccc21	104	–	–	–
N=C(N)N1CCC[C@H]1c1nc(-c2ccc3cc(OCc4ccccc4)ccc3c2)no1	97	–	–	–
Cc1ccc(S(=O)(=O)Oc2ccc3cc(-c4noc([C@@H]5CCCN5C(=N)N)n4)ccc3c2)cc1	89	–	–	–
CC(C)COc1ccc2cc(-c3noc([C@@H]4[C@@H](O)CCN4C(=N)N)n3)ccc2c1	53	980	930	0.9
N=C(N)N1CCC[C@H]1c1nc(-c2ccc3cc(OCc4cccc(Br)c4)ccc3c2)no1	49	–	–	–
